Measurements: ChEMBL document CHEMBL1143828, “A new Aspergillus fumigatus resistance mechanism conferring in vitro cross-resistance to azole antifungals involves a combination of cyp51A alterations” (2007)
Values after ≈ are worked out from the molar mass of the structure shown.

Key:
Type in all cases: functional
Aspergillus fumigatus [1] = assay: Antifungal activity against azole-resistant Aspergillus fumigatus V13/03-CM3272 isolate from patient with X-linked chronic granulomatous disease by broth microdilution susceptibility test
Method in brief: (§1)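 Broth microdilution per CLSI M38-A with modifications; agents tested: itraconazole, voriconazole, ravuconazole, posaconazole, amphotericin B. Clinical isolates stored as conidia in sterile distilled water, grown at 37°C on potato dextrose agar. Each strain tested at least three times on different days. Quality controls: A. flavus ATCC 204304 and A. fumigatus ATCC 204305.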

Aspergillus fumigatus [2] = assay: Antifungal activity against azole-resistant Aspergillus fumigatus V49/09-CM4023 isolate from patient with chronic obstructive pulmonary disease by broth microdilution susceptibility test; method in brief: as §1
Aspergillus fumigatus [3] = assay: Antifungal activity against azole-resistant Aspergillus fumigatus V49/77-CM4050 isolate from patient with acute myeloid leukemia by broth microdilution susceptibility test; method in brief: as §1
Aspergillus fumigatus [4] = assay: Antifungal activity against azole-resistant Aspergillus fumigatus M03/669-CM2627 isolate from patient by broth microdilution susceptibility test; method in brief: as §1
Aspergillus fumigatus [5] = assay: Antifungal activity against azole-resistant Aspergillus fumigatus V13/02-CM3271 isolate from patient with X-linked chronic granulomatous disease by broth microdilution susceptibility test; method in brief: as §1
Aspergillus fumigatus [6] = assay: Antifungal activity against azole-resistant Aspergillus fumigatus V48/27-CM3936 isolate from patient with acute myeloid leukemia by broth microdilution susceptibility test; method in brief: as §1
Aspergillus fumigatus [7] = assay: Antifungal activity against azole-resistant Aspergillus fumigatus V45/07-CM3819 isolate from patient with chronic granulomatous disease by broth microdilution susceptibility test; method in brief: as §1
Aspergillus fumigatus [8] = assay: Antifungal activity against azole-resistant Aspergillus fumigatus V41/26-CM3820 isolate from patient with pulmonary fibrosis by broth microdilution susceptibility test; method in brief: as §1
Aspergillus fumigatus [9] = assay: Antifungal activity against azole-resistant Aspergillus fumigatus V34/78-CM3279 isolate from patient with hyper-immunoglobulin E syndrome by broth microdilution susceptibility test; method in brief: as §1
Aspergillus fumigatus [10] = assay: Antifungal activity against azole-resistant Aspergillus fumigatus V34/77-CM3278 isolate from patient with hyper-immunoglobulin E syndrome by broth microdilution susceptibility test; method in brief: as §1
Aspergillus fumigatus [11] = assay: Antifungal activity against azole-resistant Aspergillus fumigatus V34/76-CM3277 isolate from patient with hyper-immunoglobulin E syndrome by broth microdilution susceptibility test; method in brief: as §1
Aspergillus fumigatus [12] = assay: Antifungal activity against azole-resistant Aspergillus fumigatus V34/75-CM3276 isolate from patient with hyper-immunoglobulin E syndrome by broth microdilution susceptibility test; method in brief: as §1
Aspergillus fumigatus [13] = assay: Antifungal activity against azole-resistant Aspergillus fumigatus V28/78-CM3275 isolate from patient with acute myeloid leukemia by broth microdilution susceptibility test; method in brief: as §1
Aspergillus fumigatus [14] = assay: Antifungal activity against azole-resistant Aspergillus fumigatus V27/28-CM3273 isolate from patient by broth microdilution susceptibility test; method in brief: as §1

Structure (SMILES): C[C@@H]1[C@H](O)[C@@H](C)/C=C/C=C/C=C/C=C/C=C/C=C/C=C/[C@H](O[C@@H]2O[C@H](C)[C@@H](O)[C@H](N)[C@@H]2O)C[C@@H]2O[C@](O)(C[C@@H](O)C[C@@H](O)[C@H](O)CC[C@@H](O)C[C@@H](O)CC(=O)O[C@H]1C)C[C@H](O)[C@H]2C(=O)O [AMPHOTERICIN B]
- MIC (Aspergillus fumigatus [1]): 0.25 µg/mL (≈ 0.271 µM)
- MIC (Aspergillus fumigatus [2]): 0.25 µg/mL (≈ 0.271 µM)
- MIC (Aspergillus fumigatus [3]): 0.25 µg/mL (≈ 0.271 µM)
- MIC (Aspergillus fumigatus [4]): 0.25 µg/mL (≈ 0.271 µM)
- MIC (Aspergillus fumigatus [5]): 0.25 µg/mL (≈ 0.271 µM)
- MIC (Aspergillus fumigatus [6]): 0.25 µg/mL (≈ 0.271 µM)
- MIC (Aspergillus fumigatus [7]): 0.25 µg/mL (≈ 0.271 µM)
- MIC (Aspergillus fumigatus [8]): 0.25 µg/mL (≈ 0.271 µM)
- MIC (Aspergillus fumigatus [9]): 0.25 µg/mL (≈ 0.271 µM)
- MIC (Aspergillus fumigatus [10]): 0.25 µg/mL (≈ 0.271 µM)
- MIC (Aspergillus fumigatus [11]): 0.25 µg/mL (≈ 0.271 µM)
- MIC (Aspergillus fumigatus [12]): 0.25 µg/mL (≈ 0.271 µM)
- MIC (Aspergillus fumigatus [13]): 0.25 µg/mL (≈ 0.271 µM)
- MIC (Aspergillus fumigatus [14]): 0.25 µg/mL (≈ 0.271 µM)

Structure (SMILES): CCC(C)n1ncn(-c2ccc(N3CCN(c4ccc(OCC5COC(Cn6cncn6)(c6ccc(Cl)cc6Cl)O5)cc4)CC3)cc2)c1=O (stereo not given) [ITRACONAZOLE]
- MIC (Aspergillus fumigatus [1]): > 8 µg/mL
- MIC (Aspergillus fumigatus [2]): > 8 µg/mL
- MIC (Aspergillus fumigatus [3]): > 8 µg/mL
- MIC (Aspergillus fumigatus [4]): > 8 µg/mL
- MIC (Aspergillus fumigatus [5]): > 8 µg/mL
- MIC (Aspergillus fumigatus [6]): > 8 µg/mL
- MIC (Aspergillus fumigatus [7]): > 8 µg/mL
- MIC (Aspergillus fumigatus [8]): > 8 µg/mL
- MIC (Aspergillus fumigatus [9]): > 8 µg/mL
- MIC (Aspergillus fumigatus [10]): > 8 µg/mL
- MIC (Aspergillus fumigatus [11]): > 8 µg/mL
- MIC (Aspergillus fumigatus [12]): > 8 µg/mL
- MIC (Aspergillus fumigatus [13]): > 8 µg/mL
- MIC (Aspergillus fumigatus [14]): > 8 µg/mL

Structure (SMILES): CC[C@@H]([C@H](C)O)n1ncn(-c2ccc(N3CCN(c4ccc(OC[C@@H]5CO[C@@](Cn6cncn6)(c6ccc(F)cc6F)C5)cc4)CC3)cc2)c1=O [POSACONAZOLE]
- MIC (Aspergillus fumigatus [1]): 1 µg/mL (≈ 1.43 µM)
- MIC (Aspergillus fumigatus [2]): 4 µg/mL (≈ 5.71 µM)
- MIC (Aspergillus fumigatus [3]): 1 µg/mL (≈ 1.43 µM)
- MIC (Aspergillus fumigatus [4]): 0.5 µg/mL (≈ 0.713 µM)
- MIC (Aspergillus fumigatus [5]): 1 µg/mL (≈ 1.43 µM)
- MIC (Aspergillus fumigatus [6]): 4 µg/mL (≈ 5.71 µM)
- MIC (Aspergillus fumigatus [7]): 1 µg/mL (≈ 1.43 µM)
- MIC (Aspergillus fumigatus [8]): 0.5 µg/mL (≈ 0.713 µM)
- MIC (Aspergillus fumigatus [9]): 0.5 µg/mL (≈ 0.713 µM)
- MIC (Aspergillus fumigatus [10]): 0.5 µg/mL (≈ 0.713 µM)
- MIC (Aspergillus fumigatus [11]): 0.5 µg/mL (≈ 0.713 µM)
- MIC (Aspergillus fumigatus [12]): 0.5 µg/mL (≈ 0.713 µM)
- MIC (Aspergillus fumigatus [13]): 0.5 µg/mL (≈ 0.713 µM)
- MIC (Aspergillus fumigatus [14]): 1 µg/mL (≈ 1.43 µM)

Structure (SMILES): C[C@@H](c1nc(-c2ccc(C#N)cc2)cs1)[C@](O)(Cn1cncn1)c1ccc(F)cc1F [RAVUCONAZOLE]
- MIC (Aspergillus fumigatus [1]): > 8 µg/mL
- MIC (Aspergillus fumigatus [2]): 8 µg/mL (≈ 18.3 µM)
- MIC (Aspergillus fumigatus [3]): 4 µg/mL (≈ 9.14 µM)
- MIC (Aspergillus fumigatus [4]): 4 µg/mL (≈ 9.14 µM)
- MIC (Aspergillus fumigatus [5]): > 8 µg/mL
- MIC (Aspergillus fumigatus [6]): 8 µg/mL (≈ 18.3 µM)
- MIC (Aspergillus fumigatus [7]): 8 µg/mL (≈ 18.3 µM)
- MIC (Aspergillus fumigatus [8]): 4 µg/mL (≈ 9.14 µM)
- MIC (Aspergillus fumigatus [9]): 4 µg/mL (≈ 9.14 µM)
- MIC (Aspergillus fumigatus [10]): 4 µg/mL (≈ 9.14 µM)
- MIC (Aspergillus fumigatus [11]): 4 µg/mL (≈ 9.14 µM)
- MIC (Aspergillus fumigatus [12]): 4 µg/mL (≈ 9.14 µM)
- MIC (Aspergillus fumigatus [13]): 8 µg/mL (≈ 18.3 µM)
- MIC (Aspergillus fumigatus [14]): 4 µg/mL (≈ 9.14 µM)

Structure (SMILES): C[C@@H](c1ncncc1F)[C@](O)(Cn1cncn1)c1ccc(F)cc1F [VORICONAZOLE]
- MIC (Aspergillus fumigatus [1]): 2 µg/mL (≈ 5.73 µM)
- MIC (Aspergillus fumigatus [2]): 4 µg/mL (≈ 11.5 µM)
- MIC (Aspergillus fumigatus [3]): 4 µg/mL (≈ 11.5 µM)
- MIC (Aspergillus fumigatus [4]): 4 µg/mL (≈ 11.5 µM)
- MIC (Aspergillus fumigatus [5]): 2 µg/mL (≈ 5.73 µM)
- MIC (Aspergillus fumigatus [6]): 4 µg/mL (≈ 11.5 µM)
- MIC (Aspergillus fumigatus [7]): > 8 µg/mL
- MIC (Aspergillus fumigatus [8]): 4 µg/mL (≈ 11.5 µM)
- MIC (Aspergillus fumigatus [9]): 2 µg/mL (≈ 5.73 µM)
- MIC (Aspergillus fumigatus [10]): 2 µg/mL (≈ 5.73 µM)
- MIC (Aspergillus fumigatus [11]): 2 µg/mL (≈ 5.73 µM)
- MIC (Aspergillus fumigatus [12]): 4 µg/mL (≈ 11.5 µM)
- MIC (Aspergillus fumigatus [13]): 4 µg/mL (≈ 11.5 µM)
- MIC (Aspergillus fumigatus [14]): 4 µg/mL (≈ 11.5 µM)
